Measured values published in ChEMBL document CHEMBL1152556, “Omega-conotoxin GVIA mimetics based on an anthranilamide core: effect of variation in ammonium side chain lengths and incorporation of fluorine” (Bioorg Med Chem, 2009).
pEC50: −log10 of the molar value.

Biological target: Voltage-dependent N-type calcium channel subunit alpha-1B (Rattus norvegicus, UniProt Q02294)
Assay: Displacement of [125I]GVIA from Cav2.2 channel in rat brain by scintillation counting
Type: tissue-based
Settings: not given; call rule not given here
Outline: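 Radioligand displacement run in triplicate at room temperature on crude rat brain membrane (8 lg per well, added last) with 125I-GVIA tracer. Buffer: 20 mM HEPES, 75 mM NaCl, 0.2 mM EDTA, 0.2 mM EGTA, leupeptin, aprotinin, 0.1% BSA, pH 7.4. Shaken 1 h, then filtered on PEI-soaked glass fibre and washed with HEPES/125 mM NaCl, pH 7.4. Filter-bound counts read.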

Sequence of Voltage-dependent N-type calcium channel subunit alpha-1B (Q02294 whole entry): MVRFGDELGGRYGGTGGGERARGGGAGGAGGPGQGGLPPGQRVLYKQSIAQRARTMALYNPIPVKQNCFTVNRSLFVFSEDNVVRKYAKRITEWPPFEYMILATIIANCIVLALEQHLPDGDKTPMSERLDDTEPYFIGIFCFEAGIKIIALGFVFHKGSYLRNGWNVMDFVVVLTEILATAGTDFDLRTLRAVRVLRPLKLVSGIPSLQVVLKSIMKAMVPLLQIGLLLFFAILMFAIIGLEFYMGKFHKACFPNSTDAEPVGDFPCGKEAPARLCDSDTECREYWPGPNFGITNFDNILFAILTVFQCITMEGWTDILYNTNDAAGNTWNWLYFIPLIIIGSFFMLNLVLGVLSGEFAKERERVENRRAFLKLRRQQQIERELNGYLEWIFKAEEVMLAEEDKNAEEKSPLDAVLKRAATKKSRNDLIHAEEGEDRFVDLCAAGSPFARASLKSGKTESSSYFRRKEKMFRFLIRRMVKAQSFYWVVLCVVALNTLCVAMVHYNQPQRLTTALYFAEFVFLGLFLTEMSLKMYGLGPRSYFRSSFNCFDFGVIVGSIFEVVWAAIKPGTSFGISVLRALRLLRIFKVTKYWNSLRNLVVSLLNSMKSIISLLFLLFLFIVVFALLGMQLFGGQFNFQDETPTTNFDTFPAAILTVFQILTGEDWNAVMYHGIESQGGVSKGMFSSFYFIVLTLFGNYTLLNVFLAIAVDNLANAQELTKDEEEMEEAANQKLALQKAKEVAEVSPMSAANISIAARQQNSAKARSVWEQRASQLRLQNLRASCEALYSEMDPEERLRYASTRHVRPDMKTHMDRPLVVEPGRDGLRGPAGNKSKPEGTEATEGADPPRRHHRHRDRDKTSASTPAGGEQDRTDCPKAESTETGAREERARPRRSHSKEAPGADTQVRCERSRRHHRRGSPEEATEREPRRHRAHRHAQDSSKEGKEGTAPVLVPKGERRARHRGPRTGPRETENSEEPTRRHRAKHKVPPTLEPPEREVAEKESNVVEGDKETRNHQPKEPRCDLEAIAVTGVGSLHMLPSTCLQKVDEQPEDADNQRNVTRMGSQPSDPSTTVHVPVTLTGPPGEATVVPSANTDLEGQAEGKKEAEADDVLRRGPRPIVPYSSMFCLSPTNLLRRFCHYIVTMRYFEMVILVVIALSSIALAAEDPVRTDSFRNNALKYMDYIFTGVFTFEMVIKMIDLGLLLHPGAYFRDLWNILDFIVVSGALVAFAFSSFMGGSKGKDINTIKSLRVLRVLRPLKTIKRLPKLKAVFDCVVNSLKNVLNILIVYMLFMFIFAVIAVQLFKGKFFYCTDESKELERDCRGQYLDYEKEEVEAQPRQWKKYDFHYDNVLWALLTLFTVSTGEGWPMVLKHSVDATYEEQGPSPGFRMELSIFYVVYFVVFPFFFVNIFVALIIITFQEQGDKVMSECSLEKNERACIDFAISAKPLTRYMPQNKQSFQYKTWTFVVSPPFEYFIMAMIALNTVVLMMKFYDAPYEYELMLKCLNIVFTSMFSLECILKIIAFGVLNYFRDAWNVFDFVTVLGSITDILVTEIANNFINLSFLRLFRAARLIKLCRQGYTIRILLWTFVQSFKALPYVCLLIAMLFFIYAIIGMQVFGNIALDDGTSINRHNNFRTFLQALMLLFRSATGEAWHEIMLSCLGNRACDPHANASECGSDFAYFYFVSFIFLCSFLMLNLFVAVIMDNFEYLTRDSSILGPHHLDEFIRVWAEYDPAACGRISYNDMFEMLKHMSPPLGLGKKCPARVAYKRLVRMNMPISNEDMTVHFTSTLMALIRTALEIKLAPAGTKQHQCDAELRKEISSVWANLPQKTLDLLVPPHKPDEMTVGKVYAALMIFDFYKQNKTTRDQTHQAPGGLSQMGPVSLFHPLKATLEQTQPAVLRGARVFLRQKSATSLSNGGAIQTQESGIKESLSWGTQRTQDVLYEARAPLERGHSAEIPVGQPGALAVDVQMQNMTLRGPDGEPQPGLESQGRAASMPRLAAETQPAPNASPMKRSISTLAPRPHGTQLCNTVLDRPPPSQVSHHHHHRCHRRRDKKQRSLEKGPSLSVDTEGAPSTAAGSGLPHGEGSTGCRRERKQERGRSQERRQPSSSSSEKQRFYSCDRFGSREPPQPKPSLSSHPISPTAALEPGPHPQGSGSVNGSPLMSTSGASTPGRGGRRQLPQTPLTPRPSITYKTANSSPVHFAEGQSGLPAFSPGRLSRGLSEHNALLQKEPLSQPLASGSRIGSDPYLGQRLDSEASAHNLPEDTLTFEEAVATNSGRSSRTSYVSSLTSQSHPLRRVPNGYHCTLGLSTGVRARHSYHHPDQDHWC

SMILES	EC50
NCCCCCCCC(=O)Nc1ccc(OCCCN)cc1C(=O)Nc1ccc(Oc2ccc(O)cc2)cc1	Not Active
NCCCCCCCC(=O)Nc1ccc(OCCCN)cc1C(=O)Nc1ccc(Oc2ccc(F)cc2)cc1	Not Active

Same assay, conditions: read-out: EC50

SMILES	pEC50
NC(N)=NCCCCCC(=O)Nc1ccc(OCCCN=C(N)N)cc1C(=O)Nc1ccc(Oc2ccccc2)cc1	4.80
NCCCCCC(=O)Nc1ccc(OCCCN)cc1C(=O)Nc1ccc(Oc2ccccc2)cc1	3.97
NC(N)=NCCCCCCCC(=O)Nc1ccc(OCCCN=C(N)N)cc1C(=O)Nc1ccc(Oc2ccc(F)cc2)cc1	5.22
NC(N)=NCCCCCCCC(=O)Nc1ccc(OCCCCN=C(N)N)cc1C(=O)Nc1ccc(Oc2ccccc2)cc1	4.82
NC(N)=NCCCCC(=O)Nc1ccc(OCCCN=C(N)N)cc1C(=O)Nc1ccc(Oc2ccccc2)cc1	3.94
NC(N)=NCCCCCCCC(=O)Nc1ccc(OCCCN=C(N)N)cc1C(=O)Nc1ccc(Oc2ccccc2)cc1	4.89
NC(N)=NCCCCCCCC(=O)Nc1ccc(OCCCN=C(N)N)cc1C(=O)Nc1ccc(Oc2ccc(O)cc2)cc1	4.80
NCCCCCCCC(=O)Nc1ccc(OCCCCN)cc1C(=O)Nc1ccc(Oc2ccccc2)cc1	4.05
NCCCCCC(=O)Nc1ccc(OCCCCN)cc1C(=O)Nc1ccc(Oc2ccccc2)cc1	4.00
NCCCCC(=O)Nc1ccc(OCCCN)cc1C(=O)Nc1ccc(Oc2ccccc2)cc1	4.11
NC(N)=NCCCCCC(=O)Nc1ccc(OCCCCN=C(N)N)cc1C(=O)Nc1ccc(Oc2ccccc2)cc1	4.77
NCCCCCCCC(=O)Nc1ccc(OCCCN)cc1C(=O)Nc1ccc(Oc2ccccc2)cc1	4.14
